Publication PMC3715850 (Nature Communications, 2013)
Like-named read-outs stand apart in the source and are kept apart here.

Tests used:
Type in all cases: binding
E710A = E710A (Escherichia coli, UniProt P00582, C907S/D424A/E710A/K550C/L744C); details: for occupancy of the closed conformation: 1 mM dNTP
Method in brief: (§1)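 Doubly labelled Klenow fragment (<100 pM) with DNA, titrated with nucleotide in 40 mM HEPES-NaOH pH 7.3, 10 mM MgCl2, 1 mM DTT, 100 μg ml−1 BSA, 5% glycerol, 1 mM mercaptoethylamine. Read by confocal alternating-laser excitation (532/638 nm) at ~22 °C. Stoichiometry-filtered E* histograms fitted as double Gaussians (σ≤0.07). Low-FRET peak shift and high-FRET fraction globally fitted for K0, K1, K2; Kd1=1/K1, Kd2=1/(K1K2).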

wt KF [1] = molecular target: T1, wt KF (Escherichia coli, UniProt P00582, C907S/D424A/K550C/L744C); assay: Single-molecule FRET nucleotide titration in the absence of DNA; details: no DNA
Method in brief: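 Polymerase without DNA: doubly labelled protein (<100 pM) titrated with nucleotide in HEPES-NaOH pH 7.3 buffer with 10 mM MgCl2, at ~22 °C by confocal alternating-laser excitation smFRET. O and C denote unliganded-protein states. Double-Gaussian fits of stoichiometry-filtered E* histograms; low-FRET peak shift and high-FRET fraction fitted globally for K0, K1, K2, with Kd1=1/K1.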

wt KF [2] = molecular target: T1, wt KF; assay: Interconversion rates of ternary complexes by PDA and FRET-width analysis; details: template A, listed as A-dGTP
wt KF [3] = molecular target: T1, wt KF; details: for free energy of closed complex relative to partially closed state, ΔrG(IN/CN) / free energy of partially closed state relative to open binary complex, ΔrG(O/IN): template A; for free energy of partially closed state relative to open binary complex, ΔrG(O/IN): nucleotide concentrations in E. coli (dTTP 120 μM, dGTP 60 μM)
Method in brief: as §1

Y766A = Y766A (Escherichia coli, UniProt P00582, C907S/D424A/K550C/L744C/Y766A); details: template G (DNA2); listed as G-dCTP
Method in brief: as §1

Y766F = Y766F (Escherichia coli, UniProt P00582, C907S/D424A/K550C/L744C/Y766F); details: template A (DNA1); listed as A-dTTP
Method in brief: as §1

[4] = ternary complex, saturating nucleotide, PDA

Nc1ncnc2c1ncn2[C@H]1C[C@H](O)[C@@H](COP(=O)(O)OP(=O)(O)OP(=O)(O)O)O1 [dATP]
occupancy of the closed conformation (E710A; template T (DNA3)): 58%
K2 (equilibrium IN to closed CN) (E710A; template T (DNA3), listed as T-dATP): ~ 2

Nc1nc2c(ncn2[C@H]2C[C@H](O)[C@@H](COP(=O)(O)OP(=O)(O)OP(=O)(O)O)O2)c(=O)[nH]1 [dGTP]
K2 (equilibrium IN to closed CN) (wt KF [1]): < 0.2
rate of the O-to-IN transition (wt KF [2]; at 60 μM dGTP (E. coli concentration), K1·kIN→O·[N]): 390 s⁻¹
kCN→IN (closed to partially closed) (wt KF [2]; [4]): 45 s⁻¹
kIN→CN (partially closed to closed) (wt KF [2]; [4]): 3 s⁻¹
free energy of closed complex relative to partially closed state, ΔrG(IN/CN) (wt KF [3]): +6 kJ mol^−1
free energy of partially closed state relative to open binary complex, ΔrG(O/IN) (wt KF [3]): -0.17 kcal/mol

Nc1ccn([C@H]2C[C@H](O)[C@@H](COP(=O)(O)OP(=O)(O)OP(=O)(O)O)O2)c(=O)n1 [dCTP]
K2 (equilibrium IN to closed CN) (Y766A): 8.9
occupancy of the closed conformation (E710A; template G (DNA2)): 61%
K2 (equilibrium IN to closed CN) (E710A; template G (DNA2), listed as G-dCTP): ~ 2

Cc1cn([C@H]2C[C@H](O)[C@@H](COP(=O)(O)OP(=O)(O)OP(=O)(O)O)O2)c(=O)[nH]c1=O [dTTP]
K2 (equilibrium IN to closed CN) (Y766F): 9.6
free energy of closed complex relative to partially closed state, ΔrG(IN/CN) (wt KF [3]): -0.96 kcal/mol
molecules in closed conformation (occupancy) (wt KF [3]; template A (DNA1), 1 mM nucleotide): ~ 85%
K2 (equilibrium IN to closed CN) (wt KF [3]; template A (DNA1), listed as A-dTTP): 6.1
free energy of partially closed state relative to open binary complex, ΔrG(O/IN) (wt KF [3]): -1.9 kcal/mol

Nc1nc2c(ncn2[C@@H]2O[C@H](COP(=O)(O)OP(=O)(O)OP(=O)(O)O)[C@@H](O)[C@H]2O)c(=O)[nH]1 [rGTP]
K2 (equilibrium IN to closed CN) (wt KF [3]; template A (DNA1), listed as A-rGTP): < 0.2
